Assay outcomes as filed in PubChem BioAssay.
M1 ag: M1 muscarinic receptor agonism. CHO-M1 cells, Fluo-4 calcium fluorescence, agonist mode; stronger effect = higher value. B-score at 10 µM. 64,000 tested, 3% active;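 active = fluorescence rise, raw or as B-score row- and column-corrected plate score, outside the 99.7% band of its plate's samples, either direction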
SF-1 act: activators of human nuclear receptor SF-1. 65,000 tested, 1.9% active. activation, % at 10 µM. Q13285. CHO-K1 Gal4-SF-1 LBD luciferase reporter; % increase over DMSO SF-1-specific signal;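 active = activation above the mean activation of all tested compounds plus 3 SD, cut at about 50% in these data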
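System: CHO-K1 cells with Gal4–hSF-1 LBD chimera plus Gal4-driven luciferase; quantity: 4,000 CHO-K1 cells per well; compound: one dose, 10 µM compound, 1% DMSO; times: 20 h compound treatment, 37 °C; measured by: SteadyLite luciferase luminescence; read-out: percent activation versus DMSO; benchmarks: DMSO and mock-transfected background; replicates: one test per compound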
RORa activator: RORA (human) activation; P35398; CHO-K1 Gal4-RORA LBD luciferase reporter, luminescence; percent increase over mock-subtracted basal signal; activation, % at 10 µM; 65,000 tested, 1.5% active; AID 560;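 active = activation above the mean of all tested compounds plus 3 SD, cut at about 49% in these data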
Target sequence (P35398 whole entry, looked up, the tested form may be a part): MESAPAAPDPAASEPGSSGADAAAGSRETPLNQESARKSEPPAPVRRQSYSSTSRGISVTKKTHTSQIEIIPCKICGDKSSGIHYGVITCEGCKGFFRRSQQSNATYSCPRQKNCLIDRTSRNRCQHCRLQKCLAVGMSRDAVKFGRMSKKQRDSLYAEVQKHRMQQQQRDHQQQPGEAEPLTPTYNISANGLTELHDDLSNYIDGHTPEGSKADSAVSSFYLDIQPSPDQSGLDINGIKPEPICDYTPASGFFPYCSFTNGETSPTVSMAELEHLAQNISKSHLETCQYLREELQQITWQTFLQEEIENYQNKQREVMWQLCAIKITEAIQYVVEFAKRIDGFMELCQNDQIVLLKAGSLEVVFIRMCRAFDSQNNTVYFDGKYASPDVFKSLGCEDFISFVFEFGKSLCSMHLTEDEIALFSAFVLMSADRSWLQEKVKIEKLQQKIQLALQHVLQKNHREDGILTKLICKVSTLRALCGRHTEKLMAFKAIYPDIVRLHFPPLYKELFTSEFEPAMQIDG
M1 antag: antagonists of rat M1 muscarinic receptor | P08482 | B-score at 10 µM | CHO-M1 cells, Fluo-4 calcium, ACh EC80 antagonist mode; stronger effect = lower value | 64,000 tested, 3.4% active;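 active = calcium fluorescence response, raw or row-and-column corrected B-score, differing from the plate sample mean either way at a set confidence level, mostly lower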
S1P1 ag-PAM: activates or potentiates agonism at human S1P1 receptor; P21453; S1P1 CRE-bla cells, forskolin, beta-lactamase FRET, potentiator mode; S1P1 agonist co-added at EC20, 2 nM; 100% = saturating reference agonist, 0% = basal; activation, % at 9.5 µM; 56,000 tested, 0.57% active; AID 449;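 active = activation above a cutoff set at the mean activation of all tested compounds plus 3 SD, cut at about 54% in these data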;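 also: forskolin at 4 µM as EC80 and the EC20 agonist is SEW2871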
S1P3 agonist: S1P3 (human) receptor agonism; Q99500; 60,000 tested, 0.1% active; activation, % at 4.5 µM; AID 373; S1P3 NFAT-BLA reporter cells, FRET ratio; relative to 1 µM S1P, basal subtracted;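 active = activation above the screen-wide mean plus 3 SD, cut at about 4.5% in these data, passing the limit was not always enough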
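Measure – % activation relative to 1 µM S1P (100%), per plate · System – stable CHO line with human S1P3, Gα16, NFAT-BLA reporter · Timing – cells plated overnight, compound 4 h 37 °C, substrate 2 h RT · Technique – fluorescent BLA substrate, ex 405 nm, em 460/535 nm ratio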
Of the large screens only hits and unclear results are named; the others gave an inactive call. Rows were chosen to be rich in hits. Some 8.8% of all compounds tested hit in one or more screens of this group.

COc1ccc(-c2cc(C(=O)NC3CCCC3)no2)cc1OC	S1P1 ag-PAM 74
COc1ccc(CNc2ccc(-c3ccc(OC)cc3)nn2)cc1	SF-1 act 80
CCCc1ccc(Oc2cn[nH]c2-c2ccc(O)cc2O)cc1	S1P1 ag-PAM 74
O=C(NCC(c1cccnc1)N1CCN(c2ccccc2F)CC1)c1cccc(Cl)c1 (stereo not given)	none (no result: S1P1 ag-PAM, S1P3 agonist)
CN1CCN(C(=O)c2ccc3ccccc3c2)CC1	none
COc1ccc(C2=NO[C@@H]3C(=O)N(c4ccc(C)cc4C)C(=O)[C@H]23)cc1OC	none
CS(=O)(=O)n1nc(OC(=O)c2cccc3ccccc23)cc1N	S1P1 ag-PAM 65
Cc1ccc(CCNC(=O)c2coc3nc4ccccc4nc23)cc1	none
CCC1Oc2ccccc2N(CC(=O)Nc2ccc(OC)cc2OC)C1=O (stereo not given)	none (no result: S1P1 ag-PAM, S1P3 agonist)
COCc1nc(-c2ccc(-c3ccccc3)nc2OC)no1	RORa activator 72 (no result: S1P1 ag-PAM, S1P3 agonist)
COc1cc(C(=O)Nc2ccc3c(c2)OCCO3)ccc1OC(F)F	SF-1 act 64, RORa activator 76
O=C(NCc1ccco1)C1CCN(c2nnc(-n3cccc3)s2)CC1	none
Cc1ccc(NC(=O)c2noc3c2CCCCC3)cc1	RORa activator 56
COc1ccc(-c2nc3c(c(=O)n(C)c(=O)n3C)n2CC2CC(c3ccccc3)=NO2)cc1OC (stereo not given)	M1 ag 4.7
COCc1nc(-c2ccc(-c3ccc(OC)cc3)nc2OC)no1	RORa activator 49
O=C(Nc1ccc2oc(-c3ccccc3)nc2c1)c1cccnc1	SF-1 act 71, RORa activator 71
CC1=CC(=C2N=C(c3ccccc3)OC2=O)C=C(C)O1	none
N#CC1=C(N)Oc2n[nH]c(-c3cccs3)c2C1c1ccsc1 (stereo not given)	none
FC(F)C(F)(F)C(F)(F)C(F)(F)c1cc(-c2ccccc2)n[nH]1	none
CC(=O)Cc1nsc(NC(=O)c2cc(-c3ccccc3Cl)oc2C)n1	none
c1cncc(-c2nc(-c3cccs3)cs2)c1	none (no result: S1P1 ag-PAM, S1P3 agonist)
CCCOc1ccc(-c2nnc(N)s2)cc1	SF-1 act 59
CC1(C)OC(=O)C(=CNC(CCC(N)=O)C(=O)O)C(=O)O1 (stereo not given)	M1 antag 1.3
CCc1[nH]nc2c1C(c1ccc(Br)s1)C(C#N)=C(N)O2 (stereo not given)	M1 antag 2.5
c1ccc(N2CCN(c3ncnc4c3oc3ccccc34)CC2)cc1	S1P1 ag-PAM 61
Cc1ccc2c(c1)c1c3n2CCCNC3CCC1 (stereo not given)	RORa activator 54
O=C1NCCc2c1[nH]c1c(Cl)ccc(Cl)c21	M1 ag 28
CC(=O)c1ccc(-n2nncc2C)cc1	none (no result: S1P1 ag-PAM, S1P3 agonist)
CCN(CC)S(=O)(=O)c1ccc(C2CNC(=O)C2)cc1 (stereo not given)	none
CCCC(=O)Nc1ccc(-c2nc3cc(C)ccc3o2)cc1	S1P1 ag-PAM 70
Cc1ccc(-c2nnc(N(C)C(=O)c3ccccn3)s2)cn1	none
CCn1c(SCc2nnc(-c3ccccc3)o2)nnc1-c1ccc(S(=O)(=O)N2CCCC2)cc1	none
COc1ccccc1-n1c(CNC(=O)c2ccco2)nnc1SCC(=O)Nc1ccc(F)cc1	none
COC(=O)c1ccc(NC(=O)c2ccc3c(c2)OCO3)cc1	SF-1 act 53
O=C(NCc1ccc2c(c1)OCO2)C1CCCN(S(=O)(=O)c2cccnc2)C1 (stereo not given)	none
CCc1ccc(NC(=O)c2cnc3n(c2=O)CCS3)cc1	SF-1 act 50
O=C(OCc1c(Cl)cccc1Cl)c1cccnc1	none
c1ccc(CSc2nnc(-c3cccs3)o2)cc1	SF-1 act 52, RORa activator 50
COc1ccccc1NC(=O)CN1C(=O)C(C)Oc2ccccc21 (stereo not given)	M1 ag -3.4
Cc1ccc(N2C(=O)C3ON(c4ccccc4)C(c4ccncc4)C3C2=O)cc1 (stereo not given)	none
COCCn1c(C)nc2oc3ccc(Br)cc3c(=O)c2c1=O	M1 antag 1.9
O=c1c2cc(Cl)ccc2nc2ccc(N3CCCC3)nn12	none
COc1ccc(N2CC(C(=O)NCCCN3CCOCC3)CC2=O)cc1 (stereo not given)	none
